In brackets after ≈: the same amount, converted by molar mass.
Columns and labels:
[1] = Solubility at pH 7; assay type: physicochemical; settings: buffer
[2] = biological target: Cyclin-dependent kinase 1/cyclin B1 (Homo sapiens, UniProt P06493); assay: Inhibition of CDK1/Cyclin B
How it was run: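 Biochemical kinase-panel assay against the CDK1/cyclin B complex; IC50 in μM, reported as the mean of two or more experiments.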

A2780 [3] = assay: Effect on cell cycle progression in human A2780 cells assessed as increase in accumulation at […] phase at 1 uM after 24 hrs by flow cytometry; assay type: functional
How it was run: (§1)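 A2780 cells (ECACC) were seeded at 25 000 cells/cm² in RPMI 1640 pH 7.4 with 10% FBS, 2 mM L-glutamine and penicillin-streptomycin, at 37 °C and 5% CO2. After 24 h, cells were exposed to 1 μM compound for 24 h. Floating and trypsin/EDTA-detached cells were pooled and PBS-washed. Samples were split for flow cytometry and BrdU incorporation. Results are expressed versus untreated control cells.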

A2780 [4] = assay: Effect on cell cycle progression in human A2780 cells assessed as decrease in accumulation at S phase at 1 uM after 24 hrs by flow cytometry; assay type: functional; parameters: scale not given: the % may be the effect or the level left; how it was run: as §1
A2780 [5] = assay: Effect on cell cycle progression in human A2780 cells assessed as decrease in accumulation at G2/M phase at 1 uM after 24 hrs by flow cytometry; assay type: functional; parameters: scale not given: the % may be the effect or the level left; how it was run: as §1
A2780 [6] = assay: Inhibition of DNA synthesis in human A2780 cells assessed as decrease in […] incorporation at 1 uM after 24 hrs by flow cytometry; assay type: functional; parameters: scale not given: the % may be the effect or the level left; how it was run: as §1
A2780 [7] = assay: Antitumor activity against human A2780 cells xenografted in nude mouse assessed as tumor growth inhibition at 20 mg/kg, po BID for 10 consecutive days; assay type: functional; parameters: scale not given: the % may be the effect or the level left
How it was run: (§2)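 A2780 human ovarian xenografts were grown in nude mice. Compound was given orally at 20, 30 or 40 mg/kg twice daily for 10 consecutive days. The read-out was tumor growth inhibition.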

A2780 [8] = assay: Antitumor activity against human A2780 cells xenografted in nude mouse assessed as tumor growth inhibition at 30 mg/kg, po BID for 10 consecutive days; assay type: functional; parameters: scale not given: the % may be the effect or the level left; how it was run: as §2
A2780 [9] = assay: Antitumor activity against human A2780 cells xenografted in nude mouse assessed as tumor growth inhibition at 40 mg/kg, po BID for 10 consecutive days; assay type: functional; parameters: scale not given: the % may be the effect or the level left; how it was run: as §2
[10] = Inhibition of PDGFR
[11] = biological target: Mast/stem cell growth factor receptor Kit (Homo sapiens, UniProt P10721); assay: Inhibition of C-KIT
Chain of Mast/stem cell growth factor receptor Kit (P10721 whole entry): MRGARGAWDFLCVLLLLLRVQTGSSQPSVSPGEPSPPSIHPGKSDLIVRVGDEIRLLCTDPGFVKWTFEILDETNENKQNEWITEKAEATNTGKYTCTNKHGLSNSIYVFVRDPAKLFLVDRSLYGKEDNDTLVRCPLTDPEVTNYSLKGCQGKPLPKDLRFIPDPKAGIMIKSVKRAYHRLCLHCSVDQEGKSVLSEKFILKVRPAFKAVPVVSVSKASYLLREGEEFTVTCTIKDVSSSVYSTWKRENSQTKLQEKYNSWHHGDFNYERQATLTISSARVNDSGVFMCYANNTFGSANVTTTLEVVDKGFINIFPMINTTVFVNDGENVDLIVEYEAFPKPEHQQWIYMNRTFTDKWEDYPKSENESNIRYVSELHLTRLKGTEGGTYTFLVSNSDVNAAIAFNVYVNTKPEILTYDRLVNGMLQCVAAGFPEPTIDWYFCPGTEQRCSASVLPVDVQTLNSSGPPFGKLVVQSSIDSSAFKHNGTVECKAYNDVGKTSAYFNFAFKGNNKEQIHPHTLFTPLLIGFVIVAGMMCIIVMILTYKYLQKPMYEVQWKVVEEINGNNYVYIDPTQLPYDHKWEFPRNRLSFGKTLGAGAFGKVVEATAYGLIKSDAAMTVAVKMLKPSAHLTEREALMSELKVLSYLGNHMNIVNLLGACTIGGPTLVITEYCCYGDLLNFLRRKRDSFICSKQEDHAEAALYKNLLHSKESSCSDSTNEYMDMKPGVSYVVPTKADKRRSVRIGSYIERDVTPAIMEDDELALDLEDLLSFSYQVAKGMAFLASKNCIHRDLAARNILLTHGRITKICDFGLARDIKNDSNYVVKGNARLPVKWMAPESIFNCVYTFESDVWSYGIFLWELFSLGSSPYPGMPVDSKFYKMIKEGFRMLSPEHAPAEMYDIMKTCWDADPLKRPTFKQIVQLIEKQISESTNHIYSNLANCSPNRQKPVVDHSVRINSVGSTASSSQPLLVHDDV

[12] = biological target: Vascular endothelial growth factor receptor 3 (Homo sapiens, UniProt P35916); assay: Inhibition of VEGFR3
[13] = biological target: Serine/threonine-protein kinase Nek6 (Homo sapiens, UniProt Q9HC98); assay: Inhibition of NEK6
[14] = Inhibition of NIM
[15] = biological target: Fibroblast growth factor receptor 1 (Homo sapiens, UniProt P11362); assay: Inhibition of FGFR1
[16] = biological target: Proto-oncogene tyrosine-protein kinase receptor Ret (Homo sapiens, UniProt P07949); assay: Inhibition of RET
[17] = Inhibition of SULU1
Aurora kinase B = Aurora kinase B (Homo sapiens, UniProt Q96GD4); assay: Inhibition of Aurora B
[18] = biological target: RAC-alpha serine/threonine-protein kinase (Homo sapiens, UniProt P31749); assay: Inhibition of AKT1
Chain of RAC-alpha serine/threonine-protein kinase (P31749 whole entry): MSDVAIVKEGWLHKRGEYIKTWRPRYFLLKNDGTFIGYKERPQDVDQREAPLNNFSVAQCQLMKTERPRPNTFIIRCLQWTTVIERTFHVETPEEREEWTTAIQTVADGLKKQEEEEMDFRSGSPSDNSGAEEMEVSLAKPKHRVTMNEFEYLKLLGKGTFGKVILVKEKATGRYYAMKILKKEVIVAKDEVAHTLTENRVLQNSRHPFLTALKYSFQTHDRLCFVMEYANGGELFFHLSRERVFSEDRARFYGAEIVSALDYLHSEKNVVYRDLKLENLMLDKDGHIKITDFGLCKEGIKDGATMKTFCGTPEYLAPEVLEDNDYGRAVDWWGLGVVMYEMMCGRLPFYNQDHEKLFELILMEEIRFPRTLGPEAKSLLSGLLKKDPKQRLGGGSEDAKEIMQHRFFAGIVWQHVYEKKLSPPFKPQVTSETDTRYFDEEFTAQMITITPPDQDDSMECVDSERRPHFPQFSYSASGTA

[19] = biological target: Cell division cycle 7-related protein kinase (Homo sapiens, UniProt O00311); assay: Inhibition of CDC7
[20] = biological target: Serine/threonine-protein kinase Chk1 (Homo sapiens, UniProt O14757); assay: Inhibition of CHK1
[21] = Inhibition of CK2
[22] = biological target: Mitogen-activated protein kinase 1 (Homo sapiens, UniProt P28482); assay: Inhibition of ERK2
[23] = biological target: Glycogen synthase kinase-3 beta (Homo sapiens, UniProt P49841); assay: Inhibition of GSK3-beta
Chain of Glycogen synthase kinase-3 beta (P49841 whole entry): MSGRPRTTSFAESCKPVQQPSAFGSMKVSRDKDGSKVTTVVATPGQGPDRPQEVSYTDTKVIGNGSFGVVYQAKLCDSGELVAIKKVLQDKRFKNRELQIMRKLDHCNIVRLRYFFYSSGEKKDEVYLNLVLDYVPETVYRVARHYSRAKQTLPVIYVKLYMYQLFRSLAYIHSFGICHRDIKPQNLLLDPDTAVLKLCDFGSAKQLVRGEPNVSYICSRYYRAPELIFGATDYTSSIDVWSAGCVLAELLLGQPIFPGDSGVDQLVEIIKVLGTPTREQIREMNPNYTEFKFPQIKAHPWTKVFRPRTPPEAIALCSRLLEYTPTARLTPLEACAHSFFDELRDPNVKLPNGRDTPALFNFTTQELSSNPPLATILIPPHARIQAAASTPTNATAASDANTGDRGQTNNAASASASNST

[24] = biological target: Insulin-like growth factor 1 receptor (Homo sapiens, UniProt P08069); assay: Inhibition of IGF1R
[25] = biological target: Inhibitor of nuclear factor kappa-B kinase subunit epsilon (Homo sapiens, UniProt Q14164); assay: Inhibition of IKKi
[26] = biological target: Inhibitor of nuclear factor kappa-B kinase subunit beta (Homo sapiens, UniProt O14920); assay: Inhibition of IKK2
Insulin receptor = Insulin receptor (Homo sapiens, UniProt P06213); assay: Inhibition of IR
[27] = biological target: Tyrosine-protein kinase Lyn (Homo sapiens, UniProt P07948); assay: Inhibition of LYN
[28] = biological target: MAP kinase-activated protein kinase 2 (Homo sapiens, UniProt P49137); assay: Inhibition of MAPKAPK2
Chain of MAP kinase-activated protein kinase 2 (P49137 whole entry): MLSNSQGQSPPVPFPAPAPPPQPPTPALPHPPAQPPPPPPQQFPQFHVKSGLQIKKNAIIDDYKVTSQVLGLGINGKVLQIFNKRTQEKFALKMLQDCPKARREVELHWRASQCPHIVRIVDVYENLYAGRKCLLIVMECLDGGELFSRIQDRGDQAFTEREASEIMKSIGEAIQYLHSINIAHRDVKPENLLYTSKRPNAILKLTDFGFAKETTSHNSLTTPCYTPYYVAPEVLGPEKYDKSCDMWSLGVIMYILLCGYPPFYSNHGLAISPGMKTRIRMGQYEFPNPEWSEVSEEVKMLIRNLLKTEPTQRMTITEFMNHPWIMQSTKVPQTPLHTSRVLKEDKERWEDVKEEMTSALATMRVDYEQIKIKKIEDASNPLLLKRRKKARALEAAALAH

[29] = biological target: Serine/threonine-protein kinase PAK 4 (Homo sapiens, UniProt O96013); assay: Inhibition of PAK4
[30] = biological target: 3-phosphoinositide-dependent protein kinase 1 (Homo sapiens, UniProt O15530); assay: Inhibition of PDK1
[31] = biological target: cAMP-dependent protein kinase catalytic subunit alpha (Homo sapiens, UniProt P17612); assay: Inhibition of PKAalpha
[32] = biological target: Protein kinase C beta type (Homo sapiens, UniProt P05771); assay: Inhibition of PKCbeta
[33] = biological target: Serine/threonine-protein kinase PLK1 (Homo sapiens, UniProt P53350); assay: Inhibition of PLK1
Chain of Serine/threonine-protein kinase PLK1 (P53350 whole entry): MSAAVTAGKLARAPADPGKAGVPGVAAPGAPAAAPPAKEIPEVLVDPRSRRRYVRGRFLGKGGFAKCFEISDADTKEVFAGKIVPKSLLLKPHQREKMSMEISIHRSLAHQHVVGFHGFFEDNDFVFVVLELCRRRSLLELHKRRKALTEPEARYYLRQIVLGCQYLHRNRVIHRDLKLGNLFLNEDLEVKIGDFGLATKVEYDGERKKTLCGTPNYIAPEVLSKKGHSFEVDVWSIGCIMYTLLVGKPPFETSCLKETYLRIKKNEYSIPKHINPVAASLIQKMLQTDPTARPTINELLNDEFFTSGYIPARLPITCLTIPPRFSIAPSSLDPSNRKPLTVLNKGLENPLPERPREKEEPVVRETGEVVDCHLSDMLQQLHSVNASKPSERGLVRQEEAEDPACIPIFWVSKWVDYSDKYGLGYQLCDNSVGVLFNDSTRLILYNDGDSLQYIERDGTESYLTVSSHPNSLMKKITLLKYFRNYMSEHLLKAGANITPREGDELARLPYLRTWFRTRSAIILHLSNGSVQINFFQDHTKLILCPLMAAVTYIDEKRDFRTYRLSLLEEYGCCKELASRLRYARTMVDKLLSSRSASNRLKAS

[34] = biological target: Mitogen-activated protein kinase 14 (Homo sapiens, UniProt Q16539); assay: Inhibition of P38alpha
Chain of Mitogen-activated protein kinase 14 (Q16539 whole entry): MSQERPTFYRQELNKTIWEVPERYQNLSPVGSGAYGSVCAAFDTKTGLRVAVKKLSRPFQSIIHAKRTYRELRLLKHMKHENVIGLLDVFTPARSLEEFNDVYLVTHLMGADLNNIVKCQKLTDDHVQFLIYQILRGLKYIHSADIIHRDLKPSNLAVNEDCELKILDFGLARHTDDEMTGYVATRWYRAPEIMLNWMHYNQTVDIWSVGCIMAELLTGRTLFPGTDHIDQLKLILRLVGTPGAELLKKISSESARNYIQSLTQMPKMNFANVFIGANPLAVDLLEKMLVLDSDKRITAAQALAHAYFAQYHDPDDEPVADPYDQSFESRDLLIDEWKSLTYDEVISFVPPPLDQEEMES

[35] = biological target: Mitogen-activated protein kinase 11 (Homo sapiens, UniProt Q15759); assay: Inhibition of P38beta
Chain of Mitogen-activated protein kinase 11 (Q15759 whole entry): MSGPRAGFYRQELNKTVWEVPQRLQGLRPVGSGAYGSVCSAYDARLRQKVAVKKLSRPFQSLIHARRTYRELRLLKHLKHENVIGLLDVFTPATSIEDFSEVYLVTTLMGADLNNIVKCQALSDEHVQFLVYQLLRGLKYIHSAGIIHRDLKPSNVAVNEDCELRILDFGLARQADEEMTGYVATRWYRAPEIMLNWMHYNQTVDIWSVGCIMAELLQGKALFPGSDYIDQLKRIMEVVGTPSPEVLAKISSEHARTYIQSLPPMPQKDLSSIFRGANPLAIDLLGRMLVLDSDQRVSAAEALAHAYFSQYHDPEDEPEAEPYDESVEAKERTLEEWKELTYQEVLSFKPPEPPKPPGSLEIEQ

[36] = biological target: STE20-like serine/threonine-protein kinase (Homo sapiens, UniProt Q9H2G2); assay: Inhibition of STLK2
[37] = biological target: Vascular endothelial growth factor receptor 2 (Homo sapiens, UniProt P35968); assay: Inhibition of VEGFR2
Chain of Vascular endothelial growth factor receptor 2 (P35968 whole entry): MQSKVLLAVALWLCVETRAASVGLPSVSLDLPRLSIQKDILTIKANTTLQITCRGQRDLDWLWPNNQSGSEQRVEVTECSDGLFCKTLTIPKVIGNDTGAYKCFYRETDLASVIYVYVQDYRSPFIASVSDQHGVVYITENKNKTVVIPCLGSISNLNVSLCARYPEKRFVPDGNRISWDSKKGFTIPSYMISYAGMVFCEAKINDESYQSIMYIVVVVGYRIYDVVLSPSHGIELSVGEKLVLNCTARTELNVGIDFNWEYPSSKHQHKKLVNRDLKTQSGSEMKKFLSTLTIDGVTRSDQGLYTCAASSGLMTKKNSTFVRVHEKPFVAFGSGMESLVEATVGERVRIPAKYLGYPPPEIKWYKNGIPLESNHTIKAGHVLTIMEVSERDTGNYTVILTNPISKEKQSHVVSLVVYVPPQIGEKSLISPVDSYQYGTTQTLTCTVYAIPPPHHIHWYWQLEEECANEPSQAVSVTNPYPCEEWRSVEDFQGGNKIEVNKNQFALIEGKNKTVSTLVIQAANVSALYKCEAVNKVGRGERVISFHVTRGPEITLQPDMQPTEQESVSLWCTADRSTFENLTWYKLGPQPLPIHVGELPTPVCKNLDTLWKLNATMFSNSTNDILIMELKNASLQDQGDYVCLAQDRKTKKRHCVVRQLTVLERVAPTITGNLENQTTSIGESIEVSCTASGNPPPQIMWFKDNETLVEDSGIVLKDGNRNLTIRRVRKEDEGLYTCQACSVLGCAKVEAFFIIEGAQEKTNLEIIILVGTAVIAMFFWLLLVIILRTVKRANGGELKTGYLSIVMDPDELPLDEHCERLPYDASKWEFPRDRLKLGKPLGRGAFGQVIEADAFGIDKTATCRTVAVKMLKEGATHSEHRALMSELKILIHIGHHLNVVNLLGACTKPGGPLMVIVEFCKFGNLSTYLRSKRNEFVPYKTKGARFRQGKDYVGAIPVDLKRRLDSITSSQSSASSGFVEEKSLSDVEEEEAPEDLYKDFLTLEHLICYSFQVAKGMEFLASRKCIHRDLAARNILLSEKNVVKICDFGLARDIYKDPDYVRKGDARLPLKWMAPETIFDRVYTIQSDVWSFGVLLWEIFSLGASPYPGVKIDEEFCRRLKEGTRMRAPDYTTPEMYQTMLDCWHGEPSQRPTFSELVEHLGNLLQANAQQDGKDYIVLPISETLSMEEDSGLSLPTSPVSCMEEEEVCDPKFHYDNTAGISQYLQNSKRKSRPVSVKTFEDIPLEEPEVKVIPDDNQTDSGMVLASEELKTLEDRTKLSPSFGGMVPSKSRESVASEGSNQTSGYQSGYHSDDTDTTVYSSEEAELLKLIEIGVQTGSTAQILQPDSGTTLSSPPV

[38] = biological target: Tyrosine-protein kinase ZAP-70 (Homo sapiens, UniProt P43403); assay: Inhibition of ZAP-70
Aurora kinase A = biological target: T1, Aurora kinase A (Homo sapiens, UniProt O14965); assay: Inhibition of Aurora A
T1 sequence (O14965 whole entry): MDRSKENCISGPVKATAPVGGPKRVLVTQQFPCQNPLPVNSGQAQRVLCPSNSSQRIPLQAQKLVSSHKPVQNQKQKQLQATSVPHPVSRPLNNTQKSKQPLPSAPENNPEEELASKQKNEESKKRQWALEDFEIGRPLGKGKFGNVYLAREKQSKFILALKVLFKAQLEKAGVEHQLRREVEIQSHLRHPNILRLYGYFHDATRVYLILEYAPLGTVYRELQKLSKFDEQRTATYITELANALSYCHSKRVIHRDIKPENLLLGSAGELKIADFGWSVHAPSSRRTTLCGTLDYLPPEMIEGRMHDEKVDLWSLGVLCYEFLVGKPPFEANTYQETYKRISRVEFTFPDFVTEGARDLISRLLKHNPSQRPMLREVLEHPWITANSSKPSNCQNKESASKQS

A2780 [39] = assay: Antiproliferative activity against human A2780 cells after 72 hrs by cell Titer_Glo assay; assay type: functional, cell-based; settings: A2780, 72 h
How it was run: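 A2780 cells were seeded at 10000–30000 cells/cm² in medium with 10% FCS. After 24 h they were treated with serial dilutions of compound, in two replicates. Cell amount was read by Cell Titer Glo 72 h after treatment. IC50 came from sigmoidal fitting.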

CNC(=O)c1nn(C)c2c1C(C)(C)Cc1cnc(Nc3ccc(N4CCN(C)CC4)cc3)nc1-2 [MILCICLIB]
solubility [1]: 191 µM (≈ 88 µg/mL) | IC50 [2]: 0.398 µM | Activity (A2780 [3]): 49% | Activity (A2780 [4]): 68% | Activity (A2780 [5]): 40% | Activity (A2780 [6]): 75% | Activity (A2780 [7]): 53% | Activity (A2780 [8]): 76% | Activity (A2780 [9]): 91% | IC50 [10]: 0.579 µM | IC50 [11]: 0.668 µM | IC50 [12]: 0.92 µM | IC50 [13]: 1.06 µM | IC50 [14]: 1.17 µM | IC50 [15]: 1.21 µM | IC50 [16]: 1.93 µM | IC50 [17]: 2.87 µM | IC50 (Aurora kinase B): 4.17 µM | IC50 [18]: > 10 µM | IC50 [19]: > 10 µM | IC50 [20]: > 10 µM | IC50 [21]: > 10 µM | IC50 [22]: > 10 µM | IC50 [23]: > 10 µM | IC50 [24]: > 10 µM | IC50 [25]: > 10 µM | IC50 [26]: > 10 µM | IC50 (Insulin receptor): > 10 µM | IC50 [27]: > 10 µM | IC50 [28]: > 10 µM | IC50 [29]: > 10 µM | IC50 [30]: > 10 µM | IC50 [31]: > 10 µM | IC50 [32]: > 10 µM | IC50 [33]: > 10 µM | IC50 [34]: > 10 µM | IC50 [35]: > 10 µM | IC50 [36]: > 10 µM | IC50 [37]: > 10 µM | IC50 [38]: > 10 µM | IC50 (Aurora kinase A): 1.05 µM | IC50 (A2780 [39]): 0.2 µM

From ChEMBL document CHEMBL1151962, “Identification of N,1,4,4-tetramethyl-8-{[4-(4-methylpiperazin-1-yl)phenyl]amino}-4,5-dihydro-1H-pyrazolo[4,3-h]quinazoline-3-carboxamide (PHA-848125), a potent, orally available cyclin dependent kinase inhibitor” (J Med Chem, 2009)
